Data set [1] in a line: Cytotoxicity against mutant K-ras-transformed human T29Kt1 cells assessed as cell viability after 3 days by sulforhodamine B assay. It counts as functional, cell-based. Conditions: T29Kt1, 72 h. Summed up:
(§1)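 Monolayer cultures were grown in RPMI-1640 or DMEM with 10% heat-inactivated fetal calf serum and penicillin/streptomycin, at 37°C and 5% CO2. Cells were exposed for 3 days to compound from 10−4.5 M (31.6 μM) down to 10−8 M (10 nM), with 1% DMSO as the control. Viability was read by sulforhodamine B. IC50 was the dose halving surviving cells versus control, run in quadruplicate and repeated at least three times.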
In general terms: Sulforhodamine B stains cellular protein and so reports cell mass.

Data set [2] in a line: Cytotoxicity against human T29 cells assessed as cell viability after 3 days by sulforhodamine B assay. Format: cell-based. The note with it: T29, 72 h. Summed up:
as §1

The test system of data set [3] is NCI-H460. Briefly: Cytotoxicity against human H460 cells assessed as cell viability after 3 days by sulforhodamine B assay. The note with it: NCI-H460, 72 h. It counts as functional, cell-based. Summed up:
as §1

Data set [4] is described as follows: Stability of compound at pH 7.4. Format: physicochemical. The note with it: buffer.
Data set [5] is described as follows: Stability of compound at pH 2. It counts as physicochemical. Conditions: buffer.
Data set [6] is described as follows: Stability of compound at pH 4. Format: physicochemical. Conditions: buffer.
The nature of data set [7]: Stability of compound at pH 6. It counts as physicochemical. Conditions: buffer.
Data set [8] can be described thus: Stability of compound at pH 9. It counts as physicochemical. The note with it: buffer.

In general, IC50 refers to the point on the concentration scale where inhibition reaches its midpoint. For the molecule `O=Cc1cn(Cc2ccc(Cl)cc2)c2ccc(F)cc12`, the IC50 in data set [1] is 9.09 µM; in data set [2] it was > 31.6 µM; in data set [3], 0.29 µM. For the same molecule, the Stability result in data set [4] and in data set [5] was “Stable” in each case.
As to `COC(=O)c1cn(Cc2ccc(Cl)cc2)c2ccccc12`, the IC50 in data set [1] was found to be 25.1 µM; in data set [2] it was 17.7 µM; in data set [3] it was 31.6 µM.
As to `Cc1ccc(Cn2cc(C=O)c3ccccc32)cc1`, the IC50 is 3.98 µM in data set [1], > 31.6 µM in data set [2] and 0.063 µM in data set [3]. In addition, the Stability result in data set [4] and in data set [5] was “Stable” each time.
With `CC(=O)OCc1cn(Cc2ccc(Cl)cc2)c2ccccc12`, the IC50 in data set [1] was 0.063 µM; in data set [2], > 31.6 µM; in data set [3], 0.039 µM.
On to `O=Cc1cn(Cc2ccc([N+](=O)[O-])cc2)c2ccccc12`, for which the IC50 in data set [1] is 10 µM; in data set [2] it was > 31.6 µM; in data set [3], 0.5 µM. Further, the Stability entry in data set [4] and in data set [5] was “Stable” throughout.
As to `OCc1cn(Cc2ccccc2)c2ccccc12`, the IC50 in data set [1] came out at 0.03 µM; in data set [2], 14.5 µM; in data set [3], 0.112 µM. In addition, the Stability result in data set [6] is on record as “Stable”; in data set [7], “Stable”; in data set [4], “Stable”; in data set [8], “Stable”; in data set [5], “Unstable”.
As to `O=Cc1cn(Cc2ccccc2F)c2ccccc12`, the IC50 was 0.31 µM in data set [1], > 31.6 µM in data set [2] and 0.1 µM in data set [3]. Besides, the Stability entry in data set [4] and in data set [5] was “Stable” in each case.
Take `O=CC1C(=O)N(Cc2ccc(Cl)cc2)c2cc(Cl)ccc21` (stereo unspecified): the IC50 in data set [1] is 18.2 µM; in data set [2], 18.6 µM; in data set [3], 18.2 µM. Also, the Stability result in data set [4] and in data set [5] was “Stable” throughout.
As for `CC(C)Cn1cc(C=O)c2ccccc21`, the concentration for half-maximal inhibition (IC50) in data set [1] is > 31.6 µM; in data set [2] it was > 31.6 µM; in data set [3] it was 1.99 µM. Moreover, the Stability result in data set [4] and in data set [5] was “Stable” throughout.
In the case of `COC(=O)CNCc1cn(Cc2ccc(Cl)cc2)c2ccccc12`, the concentration for half-maximal inhibition (IC50) in data set [1] worked out at 5.01 µM; in data set [2], 31.6 µM; in data set [3] it was 0.1 µM.
On to `N#Cc1cn(Cc2cccc(Cl)c2)c2ccccc12`, for which the IC50 in data set [1], in data set [2] and in data set [3] was > 31.6 µM in each case.
For `O=Cc1cn(Cc2ccc(Br)cc2)c2ccccc12`, the concentration for half-maximal inhibition (IC50) is 0.25 µM in data set [1], > 31.6 µM in data set [2] and 0.031 µM in data set [3]. For the same molecule, the Stability entry in data set [4] and in data set [5] was “Stable” throughout.
Regarding `O=Cc1cn(Cc2ccc(Cl)cc2)c2ccccc12`, the IC50 in data set [1] was 2.51 µM; in data set [2], > 31.6 µM; in data set [3], 0.25 µM. The Stability result in data set [4] and in data set [5] was “Stable” throughout.
Take `Cc1cn(Cc2ccc(Cl)cc2)c2ccccc12`: the IC50 in data set [1], in data set [2] and in data set [3] was > 31.6 µM throughout.
`Brc1cccc(Cn2cc(Cc3cn(Cc4cccc(Br)c4)c4ccccc34)c3ccccc32)c1`: the IC50 in data set [1], in data set [2] and in data set [3] was > 31.6 µM in each case.
On to `COC(=O)c1cn(Cc2ccc(Br)cc2)c2ccccc12`, for which the IC50 in data set [1] came out at 6.3 µM; in data set [2], 5 µM; in data set [3] it was 5 µM.
Regarding `O=Cc1cn(CCCOc2ccc(Cl)cc2)c2ccccc12`, the IC50 was 4.89 µM in data set [1], > 31.6 µM in data set [2] and 0.045 µM in data set [3]. Further, the Stability entry in data set [4] and in data set [5] was “Stable” throughout.
`O=Cc1cn(Cc2ccc(Cl)cc2Cl)c2ccccc12`: the IC50 in data set [1] is 1.58 µM; in data set [2] it was > 31.6 µM; in data set [3], 0.1 µM. Besides, the Stability result in data set [4] and in data set [5] was “Stable” each time.
On to `O=Cc1cn(Cc2cccc(Cl)c2)c2ccccc12`, for which the half-inhibitory concentration (IC50) was 0.37 µM in data set [1], > 31.6 µM in data set [2] and 0.037 µM in data set [3]. The Stability result in data set [4] and in data set [5] was “Stable” in each case.
On to `COCc1cn(Cc2ccc(Cl)cc2)c2ccccc12`, for which the half-maximal inhibitory concentration (IC50) in data set [1] is 7.94 µM; in data set [2] it was > 31.6 µM; in data set [3], 1.99 µM.
Turning to `O=Cc1cn(Cc2ccc(Br)c(Br)c2)c2ccccc12`, the IC50 is 0.63 µM in data set [1], > 31.6 µM in data set [2] and 0.063 µM in data set [3]. In addition, the Stability entry in data set [4] and in data set [5] was “Stable” each time.
For the molecule `O=Cc1cn(Cc2ccc(Cl)cc2)c2cc(F)ccc12`, the IC50 was 9.19 µM in data set [1], > 31.6 µM in data set [2] and 0.12 µM in data set [3]. The Stability entry in data set [4] and in data set [5] was “Stable” in each case.
As to `CC(=O)c1cn(Cc2cccc(Cl)c2)c2ccccc12`, the IC50 in data set [1], in data set [2] and in data set [3] was > 31.6 µM throughout.
With `O=C(NC1CCCCC1)OCc1cn(Cc2ccc(Cl)cc2)c2ccccc12`, the IC50 in data set [1] was 0.2 µM; in data set [2] it was > 31.6 µM; in data set [3], 0.02 µM.
For the molecule `O=Cc1cn(Cc2ccc(Cl)cc2)c2cc(Br)ccc12`, the IC50 was found to be 32 µM in data set [1], 21 µM in data set [2] and 0.09 µM in data set [3]. Moreover, the Stability result in data set [4] and in data set [5] was “Stable” each time.
Regarding `Cc1cccc(Cn2cc(C=O)c3ccccc32)c1`, the IC50 in data set [1] is 6.3 µM; in data set [2] it was > 31.6 µM; in data set [3], 0.039 µM. Also, the Stability result in data set [4] and in data set [5] was “Stable” throughout.
`O=Cc1cn(Cc2cccc(F)c2)c2ccccc12`: the half-maximal inhibitory concentration (IC50) in data set [1] is 2.63 µM; in data set [2], > 31.6 µM; in data set [3], 0.031 µM. In addition, the Stability entry in data set [4] and in data set [5] was “Stable” throughout.
`O=Cc1cn(Cc2ccc(Cl)cc2)c2ccc(Cl)cc12`: the IC50 was 10 µM in data set [1], > 31.6 µM in data set [2] and 0.4 µM in data set [3]. Further, the Stability entry in data set [4] and in data set [5] was “Stable” each time.
Turning to `OCc1cc2cc(F)ccc2n1Cc1ccc(Cl)cc1`, the results for the IC50 in data set [1], in data set [2] and in data set [3] were 15.1 µM, 17.4 µM and 11.5 µM, respectively.
For `Clc1cccc(Cn2cc(Cc3cn(Cc4cccc(Cl)c4)c4ccccc34)c3ccccc32)c1` the same measures were > 31.6 µM, > 31.6 µM and > 31.6 µM.
As for `CC(=O)c1cn(Cc2ccc(Cl)cc2)c2ccccc12`, the IC50 in data set [1], in data set [2] and in data set [3] was > 31.6 µM throughout.
In the case of `O=C(O)c1cn(Cc2ccccc2)c2ccccc12`, the IC50 in data set [1], in data set [2] and in data set [3] was > 31.6 µM throughout.
For the molecule `CC(O)c1cn(Cc2ccc(Cl)cc2)c2ccccc12` (stereo unspecified), the IC50 is 19.9 µM in data set [1], > 31.5 µM in data set [2] and 25.1 µM in data set [3].
For `O=Cc1cn(Cc2cccc([N+](=O)[O-])c2)c2ccccc12`, the IC50 in data set [1] is 0.5 µM; in data set [2], > 31.6 µM; in data set [3] it was 0.039 µM. Besides, the Stability result in data set [4] and in data set [5] was “Stable” throughout.
Regarding `O=Cc1cn(Cc2ccc(C(F)(F)F)cc2)c2ccccc12`, the half-inhibitory concentration (IC50) in data set [1] was > 31.6 µM; in data set [2] it was > 31.6 µM; in data set [3] it was 1.58 µM. Moreover, the Stability result in data set [4] and in data set [5] was “Stable” throughout.
`O=Cc1cn(Cc2cccc(C(F)(F)F)c2)c2ccccc12`: the IC50 in data set [1] was 1.78 µM; in data set [2], > 31.6 µM; in data set [3], 0.14 µM. In addition, the Stability result in data set [4] and in data set [5] was “Stable” each time.
Turning to `O=C(O)c1cn(Cc2ccc(Cl)cc2)c2ccccc12`, the IC50 in data set [1], in data set [2] and in data set [3] was > 31.6 µM in each case.
With `CC(=O)c1cn(Cc2ccccc2)c2ccccc12`, the values for the half-maximal inhibitory concentration (IC50) in data set [1], in data set [2] and in data set [3] were > 31.6 µM, > 31.6 µM and 10 µM, respectively.
Consider `O=Cc1cn(Cc2cccc(Cl)c2)c2ccc(F)cc12`, for which the IC50 was 1.5 µM in data set [1], > 31.6 µM in data set [2] and 0.37 µM in data set [3]. Also, the Stability result in data set [4] and in data set [5] was “Stable” throughout.
For the molecule `c1ccc(Cn2ccc3ccccc32)cc1`, the IC50 in data set [1], in data set [2] and in data set [3] was > 31.6 µM each time.
Regarding `O=Cc1cn(Cc2ccccc2)c2ccccc12`, the results for the IC50 in data set [1], in data set [2] and in data set [3] were 5 µM, > 31.6 µM and 0.045 µM, respectively. For the same molecule, the Stability result in data set [4] and in data set [5] was “Stable” throughout.
Consider `CC(=O)c1cn(Cc2ccccc2Cl)c2ccccc12`, for which the half-inhibitory concentration (IC50) in data set [1], in data set [2] and in data set [3] was > 31.6 µM each time.
For the molecule `OCCc1cn(Cc2ccc(Cl)cc2)c2ccccc12`, the IC50 in data set [1], in data set [2] and in data set [3] was > 31.6 µM each time.
Regarding `O=Cc1cn(Cc2cccc(Br)c2)c2ccccc12`, the IC50 in data set [1] is 1.58 µM; in data set [2], > 31.6 µM; in data set [3], 0.039 µM. The Stability result in data set [4] and in data set [5] was “Stable” each time.
In the case of `OCCCc1cn(Cc2ccccc2)c2ccccc12`, the IC50 in data set [1], in data set [2] and in data set [3] was > 31.6 µM each time.

For the origin of these results see ChEMBL document CHEMBL1772965, “Analogues and derivatives of oncrasin-1, a novel inhibitor of the C-terminal domain of RNA polymerase II and their antitumor activities” (J Med Chem, 2011).
